Measured values taken from ChEMBL document CHEMBL4316611, “Design, synthesis and evaluation of novel (S)-tryptamine derivatives containing an allyl group and an aryl sulfonamide unit as anticancer agents” (Bioorg Med Chem Lett, 2019).

Experiments:
Assay type in all cases: functional, cell-based
CNE = experiment: Cytotoxicity in human CNE1 cells assessed as reduction in cell viability incubated for 48 hrs by MTT assay
In short: (§1)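 MTT viability assay; cells exposed continuously to compounds for 48 h. IC50 values reported as mean ± SD. Cisplatin served as positive control.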

HeLa = experiment: Cytotoxicity in human HeLa cells assessed as reduction in cell viability incubated for 48 hrs by MTT assay; in short: as §1
HepG2 = experiment: Cytotoxicity in human HepG2 cells assessed as reduction in cell viability incubated for 48 hrs by MTT assay; conditions: HepG2, 48 h; in short: as §1
A549 = experiment: Cytotoxicity in human A549 cells assessed as reduction in cell viability incubated for 48 hrs by MTT assay; conditions: A549, 48 h; in short: as §1

Compound	IC50 (CNE) [µM]	IC50 (HeLa) [µM]	IC50 (HepG2) [µM]	IC50 (A549) [µM]
C=CC[C@@H](Cc1c[nH]c2ccccc12)NS(=O)(=O)c1ccc(F)c(Cl)c1	34.2	33.8	38.2	41.6
C=CC[C@@H](Cc1c[nH]c2ccccc12)NS(=O)(=O)c1ccc(F)c(C(F)(F)F)c1	27	32	36.3	38.5
C=CC[C@@H](Cc1c[nH]c2ccccc12)NS(=O)(=O)c1ccccc1	40.8	69.5	58.4	77.1
CCC[C@@H](Cc1c[nH]c2ccccc12)NS(=O)(=O)c1ccccc1	47.1	78.9	68.7	91.5
C=CC[C@@H](Cc1c[nH]c2ccccc12)NS(=O)(=O)c1ccc2ccccc2c1	45.2	52.7	44.9	55.5
C=CC[C@@H](Cc1c[nH]c2ccccc12)NS(=O)(=O)c1cc(Cl)c(F)cc1F	34.2	46.9	33.2	50.7
C=CC[C@@H](Cc1c[nH]c2ccccc12)NS(=O)(=O)c1ccc(F)cc1Cl	–	61.7	71.7	–
C=CC[C@@H](Cc1c[nH]c2ccccc12)NS(=O)(=O)c1ccccc1OC(F)(F)F	66.9	68.2	39.5	65.9
C=CC[C@@H](Cc1c[nH]c2ccccc12)NS(=O)(=O)c1ccc(C(F)(F)F)cc1Cl	36.1	44.8	33.1	53
C=CC[C@@H](Cc1c[nH]c2ccccc12)NS(=O)(=O)c1ccc(Cl)c([N+](=O)[O-])c1	–	53.2	89.7	–
C=CC[C@@H](Cc1c[nH]c2ccccc12)NS(=O)(=O)c1cc(Br)cc(C(F)(F)F)c1	22.9	31.9	25.3	29.3
C=CC[C@H](N)Cc1c[nH]c2ccccc12	> 100	> 100	> 100	> 100
C=CC[C@@H](Cc1c[nH]c2ccccc12)NS(=O)(=O)c1ccc(Br)cc1F	–	58.5	58.7	–
C=CC[C@@H](Cc1c[nH]c2ccccc12)NS(=O)(=O)c1ccc(C(F)(F)F)cc1Br	34.4	39.3	42.1	43.9
CCC[C@@H](Cc1c[nH]c2ccccc12)NS(=O)(=O)c1c(C(C)C)cc(C(C)C)cc1C(C)C	17.8	16.4	30.8	39.8
C=CC[C@@H](Cc1c[nH]c2ccccc12)NS(=O)(=O)c1ccc(C)cc1	–	> 100	> 100	–
C=CC[C@@H](Cc1c[nH]c2ccccc12)NS(=O)(=O)c1ccc(OC(F)(F)F)cc1	39.9	57.3	36	57.8
C=CC[C@@H](Cc1c[nH]c2ccccc12)NS(=O)(=O)c1ccc(Cl)cc1Cl	42.7	41.1	55.4	55.7
C=CC[C@@H](Cc1c[nH]c2ccccc12)NS(=O)(=O)c1cc(C)ccc1C	42	45.6	44.6	48.3
C=CC[C@@H](Cc1c[nH]c2ccccc12)NS(=O)(=O)c1c(C)c(C)cc(C)c1C	26.3	26.1	24.7	29.9
C=CC[C@@H](Cc1c[nH]c2ccccc12)NS(=O)(=O)c1ccc(C(F)(F)F)cc1	38.1	41.7	51.8	49.9

Compound	IC50 (CNE) [µM]	IC50 (HeLa) [µM]	IC50 (HepG2) [µM]	IC50 (A549) [µM]
C=CC[C@@H](Cc1c[nH]c2ccccc12)NS(=O)(=O)c1ccc(Cl)c(C(F)(F)F)c1	28.8	42.8	24.4	34.3
C=CC[C@@H](Cc1c[nH]c2ccccc12)NS(=O)(=O)c1cc(C(F)(F)F)cc(C(F)(F)F)c1	24.1	30.2	21.9	35.6
C=CC[C@@H](Cc1c[nH]c2ccccc12)NS(=O)(=O)c1c(C)cc(C)cc1C	31.5	35.3	37.2	40.4
C=CC[C@@H](Cc1c[nH]c2ccccc12)NS(=O)(=O)c1ccc(Br)c(C)c1	38.6	46.7	52.2	54.1
C=CC[C@@H](Cc1c[nH]c2ccccc12)NS(=O)(=O)c1ccc(Br)cc1	41.2	61	39.6	58.6
C=CC[C@@H](Cc1c[nH]c2ccccc12)NS(=O)(=O)c1cccc2c(N(C)C)cccc12	36	34.5	52	52.4
C=CC[C@@H](Cc1c[nH]c2ccccc12)NS(=O)(=O)c1ccc(Br)c(F)c1	–	54.5	58.1	–
C=CC[C@@H](Cc1c[nH]c2ccccc12)NS(=O)(=O)c1ccc(C(F)(F)F)cc1[N+](=O)[O-]	39.3	35.7	40.4	74.2
C=CC[C@@H](Cc1c[nH]c2ccccc12)NS(=O)(=O)c1ccccc1Cl	–	> 100	> 100	–
C=CC[C@@H](Cc1c[nH]c2ccccc12)NS(=O)(=O)c1cc(F)c(Br)cc1F	43.4	58.9	35.3	65
C=CC[C@@H](Cc1c[nH]c2ccccc12)NS(=O)(=O)c1ccc(C)c(F)c1	39.8	43.6	39.1	70.2
C=CC[C@@H](Cc1c[nH]c2ccccc12)NS(=O)(=O)c1ccc(Br)cc1Cl	38.5	53.5	54.3	48.8
C=CC[C@@H](Cc1c[nH]c2ccccc12)NS(=O)(=O)c1ccc(-c2ccccc2)cc1	34.5	34.5	43	33.6
C=CC[C@@H](Cc1c[nH]c2ccccc12)NS(=O)(=O)c1cccc(C(F)(F)F)c1	40.7	45.1	46.9	52.1
C=CC[C@@H](Cc1c[nH]c2ccccc12)NS(=O)(=O)c1ccc(F)cc1	–	> 100	> 100	–
C=CC[C@@H](Cc1c[nH]c2ccccc12)NS(=O)(=O)c1ccc(CCC)cc1	–	67.1	58.4	–
CCC[C@H](N)Cc1c[nH]c2ccccc12	> 100	> 100	> 100	> 100
C=CC[C@@H](Cc1c[nH]c2ccccc12)NS(=O)(=O)c1ccc(Cl)cc1[N+](=O)[O-]	–	67.9	71.3	–
C=CC[C@@H](Cc1c[nH]c2ccccc12)NS(=O)(=O)c1ccc(Cl)cc1F	–	74.4	78.4	–
C=CC[C@@H](Cc1c[nH]c2ccccc12)NS(=O)(=O)c1cccc(Br)c1	48	40.5	58.9	52.1
C=CC[C@@H](Cc1c[nH]c2ccccc12)NS(=O)(=O)c1ccc(C(C)C)cc1	43.6	43.5	46.4	53
